≈ marks a conversion by molar mass, not a printed value. Bounds are passed on as bounds.

From ChEMBL document CHEMBL3351374, “Semisynthetic teicoplanin derivatives as new influenza virus binding inhibitors: synthesis and antiviral studies” (Bioorg Med Chem Lett, 2014) come the findings set out here.

Data set [1] can be described thus: Cytotoxicity against chicken RBC assessed as minimum concentration required for hemagglutination by microscopy. Type of data set: cell-based, Gallus gallus. Particulars: erythrocyte. Summed up:
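Chicken red blood cells incubated with compound without virus. The value is the minimal concentration causing hemagglutination.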

For data set [2], the system named is Influenza A virus. Kind of data set: Antiviral activity against Influenza A virus (A/PR/8/34(H1N1)) infected in MDCK cells assessed as reduction in host cell viability after 72 hrs by MTS assay. Type of data set: functional, organism-based. Particulars: A/Puerto Rico/8/1934(H1N1).
For data set [3], the system named is Influenza B virus. Kind of data set: Antiviral activity against Influenza B virus (B/HK/05/1972) infected in MDCK cells assessed as reduction in host cell viability after 72 hrs by MTS assay. Type of data set: functional, cell-based. Particulars: B/Hong Kong/05/1972, MDCK. For orientation: Formazan colour is commonly taken as a measure of viable cells.
Data set [4] can be described thus: Antiviral activity against Influenza A virus (A/HK/7/1987(H3N2)) infected in MDCK cells assessed as reduction in host cell viability after 72 hrs by MTS assay. Type of data set: functional, cell-based, Influenza A virus (A/Hong Kong/7/1987(H3N2)).
A short description of data set [5]: Selectivity ratio of MCC for MDCK cells assessed as change in cell morphology after 72 hrs by microscopy to EC50 for Influenza A virus A/Virginia/ATCC3/2009 infected in MDCK cells. The settings on record: dog. Type of data set: cell-based.
For data set [6], the system named is Influenza A virus. The experiment in a line: Antiviral activity against Influenza A virus A/Virginia/ATCC3/2009 infected in MDCK cells assessed as reduction in host cell viability after 72 hrs by MTS assay. The settings on record: A/Virginia/ATCC3/2009, MDCK. The format is functional, organism-based.
Data set [7] can be described thus: Antiviral activity against Influenza A virus (A/HK/7/1987(H3N2)) infected in MDCK cells assessed as virus-induced cytopathic effect after 72 hrs by microscopy. The format is functional, cell-based, Influenza A virus (A/Hong Kong/7/1987(H3N2)).
Data set [8] is described as follows: Retention time of the compound by HPLC method. Type of data set: physicochemical.
The test system of data set [9] is Influenza A virus. The experiment in a line: Antiviral activity against Influenza A virus (A/PR/8/34(H1N1)) infected in MDCK cells assessed as virus-induced cytopathic effect after 72 hrs by microscopy. Type of data set: functional, organism-based. Particulars: A/Puerto Rico/8/1934(H1N1). In general terms: Cytopathic effects are the visible damage that an infection or toxin causes in cultured cells.

Data set [10] deals with Influenza B virus. The experiment in a line: Antiviral activity against Influenza B virus (B/HK/05/1972) infected in MDCK cells assessed as virus-induced cytopathic effect after 72 hrs by microscopy. The settings on record: B/Hong Kong/05/1972, MDCK. Type of data set: functional, cell-based.
Data set [11] is described as follows: Inhbition of Influenza A virus (A/X-31(H3N2) hemagglutinin binding to 2 hrs compound pre-incubated MDCK cells assessed as reduction in viral RNA measured after 1 hr by RT-qPCR analysis. Type of data set: cell-based. A digest of the protocol:
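Influenza virus binding to MDCK host cells measured with compound at 50, 10, 2 and 0.4 µM.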
For orientation: Real-time PCR tracks product formation cycle by cycle.

Data set [12] is described as follows: Cytotoxicity against MDCK cells assessed as change in cell morphology after 72 hrs by microscopy. Type of data set: cell-based, Canis lupus familiaris. Particulars: dog. A digest of the protocol:
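Uninfected MDCK cells exposed to compound. MCC is the minimal concentration causing minimal alterations in cell morphology, assessed by microscopy.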

Data set [13] can be described thus: Selectivity ratio of CC50 for MDCK cells assessed as reduction in cell viability after 72 hrs by MTS assay to EC50 for Influenza A virus A/Virginia/ATCC3/2009 infected in MDCK cells. Type of data set: cell-based. Particulars: dog, read-out: Ratio CC50/EC50.
For data set [14], the system named is Influenza A virus. The experiment in a line: Antiviral activity against Influenza A virus A/Virginia/ATCC3/2009 infected in MDCK cells assessed as virus-induced cytopathic effect after 72 hrs by microscopy. Type of data set: functional, organism-based. Particulars: A/Virginia/ATCC3/2009, MDCK.
Data set [15] can be described thus: Cytotoxicity against MDCK cells assessed as reduction in cell viability after 72 hrs by MTS assay. Type of data set: cell-based, Canis lupus familiaris. Particulars: dog.
Data set [16] deals with Staphylococcus aureus. Kind of data set: Antibacterial activity against methicillin-resistant Staphylococcus aureus ATCC 33591 by broth microdilution method. Type of data set: functional.
The subject of data set [17] is Influenza A virus. Kind of data set: Antiviral activity against Influenza A virus infected in chicken RBC assessed as minimum concentration required for inhibition of 4 hemagglutinating units of virus-induced hemagglutination after 1 hr by microscopy. The format is functional. Summed up:
(§1)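 Chicken red blood cells incubated with virus at 1, 2 or 4 HA-U plus compound. The value is the minimal concentration causing inhibition of hemagglutination.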

The subject of data set [18] is Enterococcus faecalis. Kind of data set: Antibacterial activity against Enterococcus faecalis ATCC 29212 by broth microdilution method. Type of data set: functional.
Data set [19] relates to Bacillus spizizenii. The experiment in a line: Antibacterial activity against Bacillus subtilis ATCC 6633 by broth microdilution method. The format is functional.
Data set [20] relates to Influenza A virus. Kind of data set: Antiviral activity against Influenza A virus infected in chicken RBC assessed as minimum concentration required for inhibition of 2 hemagglutinating units of virus-induced hemagglutination after 1 hr by microscopy. Type of data set: functional. Summed up:
as §1

Data set [21] relates to Enterococcus faecalis. Kind of data set: Antibacterial activity against vanA gene-positive Enterococcus faecalis 15376 by broth microdilution method. The format is functional.
Data set [22] relates to Staphylococcus aureus. Kind of data set: Antibacterial activity against methicillin-sensitive Staphylococcus aureus ATCC 29213 by broth microdilution method. The format is functional.
The test system of data set [23] is Influenza A virus. Kind of data set: Antiviral activity against Influenza A virus infected in chicken RBC assessed as minimum concentration required for inhibition of 1 hemagglutinating unit of virus-induced hemagglutination after 1 hr by microscopy. Type of data set: functional. A digest of the protocol:
as §1

In data set [24] the test system is Enterococcus faecalis. The experiment in a line: Antibacterial activity against vanA gene-positive Enterococcus faecalis ATCC 51299 by broth microdilution method. Type of data set: functional.
In data set [25] the test system is Staphylococcus epidermidis. Kind of data set: Antibacterial activity against biofilm forming Staphylococcus epidermidis ATCC 35984 by broth microdilution method. Type of data set: functional.
The test system of data set [26] is Staphylococcus epidermidis. The experiment in a line: Antibacterial activity against biofilm forming Staphylococcus epidermidis harboring mecA gene by broth microdilution method. The format is functional.

What is called EC50 is the concentration at which the effect is half-maximal. Usually IC50 stands for the concentration that gives 50% inhibition. The CC50 is the concentration at which the toxic effect on the cells reaches its halfway point. For the compound `CCCCCCCCO[C@@H]1[C@@H](OCCCCCCCC)[C@@H](OC)O[C@H](COCCOCCOCCOCCOCc2cn([C@H]3C(=O)N[C@@H]4Cc5ccc(c(Cl)c5)Oc5cc6cc(c5O)Oc5ccc(cc5Cl)[C@@H](O[C@@H]5O[C@H](CO)[C@@H](O)[C@H](O)[C@H]5NC(C)=O)[C@@H]5NC(=O)[C@H](NC(=O)[C@@H]6NC(=O)[C@@H](NC4=O)c4cc(O)cc(c4)Oc4cc3ccc4O)c3ccc(O)c(c3)-c3c(O)cc(O)cc3[C@@H](C(=O)O)NC5=O)nn2)[C@H]1OCc1ccc(OC)cc1` [listing 1 of 2 here], in [1], the Activity amounted to 50 µM. In addition, the EC50 is 1.2 µM in [2]; 1.5 µM in data set [3]; 1.2 µM in data set [4]; less than 0.8 µM in data set [6]; 1.8 µM in data set [7]; 0.8 µM in data set [9]. Besides, the figures for the EC50 in data set [10] and in data set [14] were more than 100 µM and 1.4 µM, respectively. In addition, the selectivity ratio at 72 h in [5] and in data set [13] was 4 each time. For the same compound, the Retention_time in [8] is on record as 8.16 min. In [11], the IC50 was found to be 4.7 µM. The MCC at 72 h in [12] amounted to 20 µM. Also, in [15], the CC50 at 72 h was found to be 11 µM.

For `CCCCCCCCO[C@@H]1[C@@H](OCCCCCCCC)[C@@H](OC)O[C@H](COCCOCCOCCOCCOCc2cn([C@H]3C(=O)N[C@@H]4Cc5ccc(c(Cl)c5)Oc5cc6cc(c5O)Oc5ccc(cc5Cl)[C@@H](O[C@@H]5O[C@H](CO)[C@@H](O)[C@H](O)[C@H]5NC(C)=O)[C@@H]5NC(=O)[C@H](NC(=O)[C@@H]6NC(=O)[C@@H](NC4=O)c4cc(O)cc(c4)Oc4cc3ccc4O)c3ccc(O)c(c3)-c3c(O)cc(O)cc3[C@@H](C(=O)O)NC5=O)nn2)[C@H]1OCc1ccc(OC)cc1` [listing 2 of 2 here], the MIC worked out at 64 µg/mL (≈ 29.3 µM) in data set [16]; 32 µg/mL (≈ 14.7 µM) in data set [18]; 256 µg/mL (≈ 117 µM) in data set [19]; 128 µg/mL (≈ 58.7 µM) in [21]; 128 µg/mL (≈ 58.7 µM) in [22]; 256 µg/mL (≈ 117 µM) in data set [24]. In addition, the figures for the MIC in [25] and in data set [26] were 16 µg/mL (≈ 7.34 µM) and 256 µg/mL (≈ 117 µM), respectively. Besides, the Activity in data set [17] is 12 µM; in data set [20], 6.3 µM; in [23] it was 0.78 µM.

Consider `C.CCCCCCCCO[C@H]1[C@@H](OC)O[C@H](COCCOCCOCCOCCOCc2cn([C@H]3C(=O)N[C@@H]4Cc5ccc(c(Cl)c5)Oc5cc6cc(c5O)Oc5ccc(cc5Cl)[C@@H](O[C@@H]5O[C@H](CO)[C@@H](O)[C@H](O)[C@H]5NC(C)=O)[C@@H]5NC(=O)[C@H](NC(=O)[C@@H]6NC(=O)[C@@H](NC4=O)c4cc(O)cc(c4)Oc4cc3ccc4O)c3ccc(O)c(c3)-c3c(O)cc(O)cc3[C@@H](C(=O)O)NC5=O)nn2)[C@@H](O)[C@@H]1OCCCCCCCC` [listing 1 of 2 here], for which the Activity in [1] is 50 µM. The EC50 is more than 100 µM in data set [2]; more than 100 µM in data set [3]; 2.2 µM in [4]; 1.3 µM in [6]; 2.3 µM in data set [7]; more than 100 µM in data set [9]. Further, the EC50 in data set [10] was more than 100 µM; in data set [14] it was 1.8 µM. Also, the selectivity ratio at 72 h in data set [5] and in [13] was 4 in each case. The compound also gave a Retention_time in [8] of 8.17 min. In [11], the IC50 stood at 7 µM. Moreover, the MCC at 72 h in [12] is not below 4 µM. Moreover, the CC50 at 72 h in [15] amounted to 12 µM.

Regarding `C.CCCCCCCCO[C@H]1[C@@H](OC)O[C@H](COCCOCCOCCOCCOCc2cn([C@H]3C(=O)N[C@@H]4Cc5ccc(c(Cl)c5)Oc5cc6cc(c5O)Oc5ccc(cc5Cl)[C@@H](O[C@@H]5O[C@H](CO)[C@@H](O)[C@H](O)[C@H]5NC(C)=O)[C@@H]5NC(=O)[C@H](NC(=O)[C@@H]6NC(=O)[C@@H](NC4=O)c4cc(O)cc(c4)Oc4cc3ccc4O)c3ccc(O)c(c3)-c3c(O)cc(O)cc3[C@@H](C(=O)O)NC5=O)nn2)[C@@H](O)[C@@H]1OCCCCCCCC` [listing 2 of 2 here], the MIC worked out at 8 µg/mL in data set [16]; 2 µg/mL in [18]; 4 µg/mL in data set [19]; 8 µg/mL in [21]; 16 µg/mL in data set [22]; 4 µg/mL in [24]. The MIC in data set [25] was 8 µg/mL; in data set [26], 256 µg/mL. The values for the Activity in [17], in [20] and in data set [23] were 3.1 µM, 0.78 µM and 0.39 µM, respectively.

For the compound `COc1ccc(CO[C@H]2[C@H](OC)[C@@H](OC)[C@@H](OC)O[C@@H]2COCCOCCOCCOCCOCc2cn([C@H]3C(=O)N[C@@H]4Cc5ccc(c(Cl)c5)Oc5cc6cc(c5O)Oc5ccc(cc5Cl)[C@@H](O[C@@H]5O[C@H](CO)[C@@H](O)[C@H](O)[C@H]5NC(C)=O)[C@@H]5NC(=O)[C@H](NC(=O)[C@@H]6NC(=O)[C@@H](NC4=O)c4cc(O)cc(c4)Oc4cc3ccc4O)c3ccc(O)c(c3)-c3c(O)cc(O)cc3[C@@H](C(=O)O)NC5=O)nn2)cc1`, the EC50 in data set [2], in data set [3], in [4], in [6], in data set [7] and in data set [9] was more than 100 µM in each case. Further, the EC50 in data set [10] and in [14] was more than 100 µM each time. For the same compound, the Retention_time in data set [8] is listed as 5.73 min. The MCC at 72 h in [12] was not below 20 µM. In addition, in data set [15], the CC50 at 72 h is 47 µM.
